test system: MCF7; assay: Antiproliferative activity against human MCF7 cells after 72 hrs by cell titer glo assay; type: functional, cell-based; details: MCF7, 72 h
Summary of the method: (§1)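 ATCC tumour cells kept in RPMI 1640 with 5% FBS, 2 mM glutamine, streptomycin and amphotericin at 37 °C, 5% CO2. Cells were trypsinised at 70–90% confluence and used only at >95% Trypan blue viability. Seeded at 5000 cells/well, rested 18–24 h, then dosed from DMSO stocks (0.1% DMSO final). ATP luminescence was read after 72 h. IC50 came from dose–response curves of 8 concentrations, four replicates each.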

IC50 | Structure (SMILES)
34.4 µM | Cn1c(N2N=C(c3ccccc3)CC2c2ccccc2)nc(-c2ccc(Cl)cc2)c(C#N)c1=O (stereo unspecified)
36.8 µM | Cn1c(N2N=C(c3ccccc3)CC2c2ccc(F)cc2)nc(-c2ccc(Cl)cc2)c(C#N)c1=O (stereo unspecified)
116 µM | Cc1ccc(C2=NN(c3nc(-c4ccc(Cl)cc4)c(C#N)c(=O)n3C)C(c3ccc(F)cc3)C2)cc1 (stereo unspecified)
25.3 µM | Cn1c(N2N=C(c3ccc(Cl)cc3)CC2c2ccccc2)nc(-c2ccc(Cl)cc2)c(C#N)c1=O (stereo unspecified)
27.3 µM | COc1ccc(C2CC(c3ccc(Cl)cc3)=NN2c2nc(-c3ccc(Cl)cc3)c(C#N)c(=O)n2C)cc1 (stereo unspecified)
99.8 µM | COc1ccc(C2=NN(c3nc(-c4ccc(Cl)cc4)c(C#N)c(=O)n3C)C(c3ccc(OC)cc3)C2)cc1 (stereo unspecified)
52.4 µM | COc1ccc(C2CC(c3ccccc3)=NN2c2nc(-c3ccc(Cl)cc3)c(C#N)c(=O)n2C)cc1 (stereo unspecified)
35.4 µM | Cn1c(N2N=C(c3ccccc3)CC2c2ccccc2)nc(-c2ccccc2)c(C#N)c1=O (stereo unspecified)
3.28 µM | Cn1c(N2N=C(c3ccccc3)CC2c2ccc(Cl)cc2)nc(-c2ccccc2)c(C#N)c1=O (stereo unspecified)
18 µM | COc1ccc(C2CC(c3ccccc3)=NN2c2nc(-c3ccccc3)c(C#N)c(=O)n2C)cc1 (stereo unspecified)
38.1 µM | Cn1c(N2N=C(c3ccccc3)CC2c2ccc(F)cc2)nc(-c2ccccc2)c(C#N)c1=O (stereo unspecified)
23.1 µM | Cc1ccc(C2=NN(c3nc(-c4ccccc4)c(C#N)c(=O)n3C)C(c3ccc(F)cc3)C2)cc1 (stereo unspecified)
12.2 µM | Cn1c(N2N=C(c3ccc(Cl)cc3)CC2c2ccccc2)nc(-c2ccccc2)c(C#N)c1=O (stereo unspecified)
4.8 µM | COc1ccc(C2CC(c3ccc(Cl)cc3)=NN2c2nc(-c3ccccc3)c(C#N)c(=O)n2C)cc1 (stereo unspecified)
127 µM | COc1ccc(C2=NN(c3nc(-c4ccccc4)c(C#N)c(=O)n3C)C(c3ccc(OC)cc3)C2)cc1 (stereo unspecified)
46.3 µM | Cn1c(N2N=C(c3ccccc3)CC2c2ccc(Cl)cc2)nc(-c2ccc(Cl)cc2)c(C#N)c1=O (stereo unspecified)

test system: HT-29; assay: Antiproliferative activity against human HT-29 cells after 72 hrs by cell titer glo assay; type: functional, cell-based; details: HT-29, 72 h; summary of the method: as §1

IC50 | Structure (SMILES)
19.5 µM | Cn1c(N2N=C(c3ccccc3)CC2c2ccccc2)nc(-c2ccc(Cl)cc2)c(C#N)c1=O (stereo unspecified)
13.7 µM | Cn1c(N2N=C(c3ccccc3)CC2c2ccc(F)cc2)nc(-c2ccc(Cl)cc2)c(C#N)c1=O (stereo unspecified)
10.5 µM | Cc1ccc(C2=NN(c3nc(-c4ccc(Cl)cc4)c(C#N)c(=O)n3C)C(c3ccc(F)cc3)C2)cc1 (stereo unspecified)
8.72 µM | Cn1c(N2N=C(c3ccc(Cl)cc3)CC2c2ccccc2)nc(-c2ccc(Cl)cc2)c(C#N)c1=O (stereo unspecified)
15.1 µM | COc1ccc(C2CC(c3ccc(Cl)cc3)=NN2c2nc(-c3ccc(Cl)cc3)c(C#N)c(=O)n2C)cc1 (stereo unspecified)
18.2 µM | COc1ccc(C2=NN(c3nc(-c4ccc(Cl)cc4)c(C#N)c(=O)n3C)C(c3ccc(OC)cc3)C2)cc1 (stereo unspecified)
11 µM | COc1ccc(C2CC(c3ccccc3)=NN2c2nc(-c3ccc(Cl)cc3)c(C#N)c(=O)n2C)cc1 (stereo unspecified)
2.49 µM | Cn1c(N2N=C(c3ccccc3)CC2c2ccccc2)nc(-c2ccccc2)c(C#N)c1=O (stereo unspecified)
19.2 µM | Cn1c(N2N=C(c3ccccc3)CC2c2ccc(Cl)cc2)nc(-c2ccccc2)c(C#N)c1=O (stereo unspecified)
14.7 µM | COc1ccc(C2CC(c3ccccc3)=NN2c2nc(-c3ccccc3)c(C#N)c(=O)n2C)cc1 (stereo unspecified)
8.15 µM | Cn1c(N2N=C(c3ccccc3)CC2c2ccc(F)cc2)nc(-c2ccccc2)c(C#N)c1=O (stereo unspecified)
4.62 µM | Cc1ccc(C2=NN(c3nc(-c4ccccc4)c(C#N)c(=O)n3C)C(c3ccc(F)cc3)C2)cc1 (stereo unspecified)
6.6 µM | Cn1c(N2N=C(c3ccc(Cl)cc3)CC2c2ccccc2)nc(-c2ccccc2)c(C#N)c1=O (stereo unspecified)
9.12 µM | COc1ccc(C2CC(c3ccc(Cl)cc3)=NN2c2nc(-c3ccccc3)c(C#N)c(=O)n2C)cc1 (stereo unspecified)
9.42 µM | COc1ccc(C2=NN(c3nc(-c4ccccc4)c(C#N)c(=O)n3C)C(c3ccc(OC)cc3)C2)cc1 (stereo unspecified)
15 µM | Cn1c(N2N=C(c3ccccc3)CC2c2ccc(Cl)cc2)nc(-c2ccc(Cl)cc2)c(C#N)c1=O (stereo unspecified)
2.75 µM | COc1cccc2c1C(=O)c1c(O)c3c(c(O)c1C2=O)C[C@@](O)(C(=O)CO)C[C@@H]3O[C@H]1C[C@H](N)[C@H](O)[C@H](C)O1 [DOXORUBICIN]

test system: MDA-MB-231; assay: Antiproliferative activity against human MDA-MB-231 cells after 72 hrs by cell titer glo assay; type: functional, cell-based; details: MDA-MB-231, 72 h; summary of the method: as §1

IC50 | Structure (SMILES)
29.1 µM | Cn1c(N2N=C(c3ccccc3)CC2c2ccccc2)nc(-c2ccc(Cl)cc2)c(C#N)c1=O (stereo unspecified)
20.9 µM | Cn1c(N2N=C(c3ccccc3)CC2c2ccc(F)cc2)nc(-c2ccc(Cl)cc2)c(C#N)c1=O (stereo unspecified)
19.3 µM | Cc1ccc(C2=NN(c3nc(-c4ccc(Cl)cc4)c(C#N)c(=O)n3C)C(c3ccc(F)cc3)C2)cc1 (stereo unspecified)
12.4 µM | Cn1c(N2N=C(c3ccc(Cl)cc3)CC2c2ccccc2)nc(-c2ccc(Cl)cc2)c(C#N)c1=O (stereo unspecified)
24.8 µM | COc1ccc(C2CC(c3ccc(Cl)cc3)=NN2c2nc(-c3ccc(Cl)cc3)c(C#N)c(=O)n2C)cc1 (stereo unspecified)
28.3 µM | COc1ccc(C2=NN(c3nc(-c4ccc(Cl)cc4)c(C#N)c(=O)n3C)C(c3ccc(OC)cc3)C2)cc1 (stereo unspecified)
19.5 µM | COc1ccc(C2CC(c3ccccc3)=NN2c2nc(-c3ccc(Cl)cc3)c(C#N)c(=O)n2C)cc1 (stereo unspecified)
3.99 µM | Cn1c(N2N=C(c3ccccc3)CC2c2ccccc2)nc(-c2ccccc2)c(C#N)c1=O (stereo unspecified)
28 µM | Cn1c(N2N=C(c3ccccc3)CC2c2ccc(Cl)cc2)nc(-c2ccccc2)c(C#N)c1=O (stereo unspecified)
12.8 µM | COc1ccc(C2CC(c3ccccc3)=NN2c2nc(-c3ccccc3)c(C#N)c(=O)n2C)cc1 (stereo unspecified)
11.8 µM | Cn1c(N2N=C(c3ccccc3)CC2c2ccc(F)cc2)nc(-c2ccccc2)c(C#N)c1=O (stereo unspecified)
5.1 µM | Cc1ccc(C2=NN(c3nc(-c4ccccc4)c(C#N)c(=O)n3C)C(c3ccc(F)cc3)C2)cc1 (stereo unspecified)
10.6 µM | Cn1c(N2N=C(c3ccc(Cl)cc3)CC2c2ccccc2)nc(-c2ccccc2)c(C#N)c1=O (stereo unspecified)
11.1 µM | COc1ccc(C2CC(c3ccc(Cl)cc3)=NN2c2nc(-c3ccccc3)c(C#N)c(=O)n2C)cc1 (stereo unspecified)
16.2 µM | COc1ccc(C2=NN(c3nc(-c4ccccc4)c(C#N)c(=O)n3C)C(c3ccc(OC)cc3)C2)cc1 (stereo unspecified)
25.1 µM | Cn1c(N2N=C(c3ccccc3)CC2c2ccc(Cl)cc2)nc(-c2ccc(Cl)cc2)c(C#N)c1=O (stereo unspecified)

test system: A549; assay: Antiproliferative activity against human A549 cells after 72 hrs by cell titer glo assay; type: functional, cell-based; details: A549, 72 h; summary of the method: as §1

IC50 | Structure (SMILES)
28.1 µM | Cn1c(N2N=C(c3ccccc3)CC2c2ccccc2)nc(-c2ccc(Cl)cc2)c(C#N)c1=O (stereo unspecified)
27.8 µM | Cn1c(N2N=C(c3ccccc3)CC2c2ccc(F)cc2)nc(-c2ccc(Cl)cc2)c(C#N)c1=O (stereo unspecified)
35.6 µM | Cc1ccc(C2=NN(c3nc(-c4ccc(Cl)cc4)c(C#N)c(=O)n3C)C(c3ccc(F)cc3)C2)cc1 (stereo unspecified)
43.9 µM | Cn1c(N2N=C(c3ccc(Cl)cc3)CC2c2ccccc2)nc(-c2ccc(Cl)cc2)c(C#N)c1=O (stereo unspecified)
35.6 µM | COc1ccc(C2CC(c3ccc(Cl)cc3)=NN2c2nc(-c3ccc(Cl)cc3)c(C#N)c(=O)n2C)cc1 (stereo unspecified)
39.7 µM | COc1ccc(C2=NN(c3nc(-c4ccc(Cl)cc4)c(C#N)c(=O)n3C)C(c3ccc(OC)cc3)C2)cc1 (stereo unspecified)
23.8 µM | COc1ccc(C2CC(c3ccccc3)=NN2c2nc(-c3ccc(Cl)cc3)c(C#N)c(=O)n2C)cc1 (stereo unspecified)
52.9 µM | Cn1c(N2N=C(c3ccccc3)CC2c2ccccc2)nc(-c2ccccc2)c(C#N)c1=O (stereo unspecified)
3.25 µM | Cn1c(N2N=C(c3ccccc3)CC2c2ccc(Cl)cc2)nc(-c2ccccc2)c(C#N)c1=O (stereo unspecified)
1.76 µM | COc1ccc(C2CC(c3ccccc3)=NN2c2nc(-c3ccccc3)c(C#N)c(=O)n2C)cc1 (stereo unspecified)
39.2 µM | Cn1c(N2N=C(c3ccccc3)CC2c2ccc(F)cc2)nc(-c2ccccc2)c(C#N)c1=O (stereo unspecified)
2 µM | Cc1ccc(C2=NN(c3nc(-c4ccccc4)c(C#N)c(=O)n3C)C(c3ccc(F)cc3)C2)cc1 (stereo unspecified)
26.9 µM | Cn1c(N2N=C(c3ccc(Cl)cc3)CC2c2ccccc2)nc(-c2ccccc2)c(C#N)c1=O (stereo unspecified)
6.07 µM | COc1ccc(C2CC(c3ccc(Cl)cc3)=NN2c2nc(-c3ccccc3)c(C#N)c(=O)n2C)cc1 (stereo unspecified)
26.5 µM | COc1ccc(C2=NN(c3nc(-c4ccccc4)c(C#N)c(=O)n3C)C(c3ccc(OC)cc3)C2)cc1 (stereo unspecified)
24.7 µM | Cn1c(N2N=C(c3ccccc3)CC2c2ccc(Cl)cc2)nc(-c2ccc(Cl)cc2)c(C#N)c1=O (stereo unspecified)
3.13 µM | COc1cccc2c1C(=O)c1c(O)c3c(c(O)c1C2=O)C[C@@](O)(C(=O)CO)C[C@@H]3O[C@H]1C[C@H](N)[C@H](O)[C@H](C)O1 [DOXORUBICIN]

— ChEMBL document CHEMBL3085674, “Synthesis of some dihydropyrimidine-based compounds bearing pyrazoline moiety and evaluation of their antiproliferative activity” (Eur J Med Chem, 2013)
